Reference: ChEMBL document CHEMBL1135410, “Adenine nucleotide analogues locked in a Northern methanocarba conformation: enhanced stability and potency as P2Y(1) receptor agonists” (J Med Chem, 2002)
Values belong to the compound of their own block, whether it stands above or below them. Calls of active or inactive are those of the source. The calls are words filed in the database; no cut-off is given here.

Tests used:
P2Y purinoceptor 1 [1] = molecular target: P2Y purinoceptor 1 (Meleagris gallopavo, UniProt P49652); test: Activation of Purinoceptor P2Y1-mediated phospholipase C in turkey erythrocyte membranes; type: cell membranes
In short: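 Turkey erythrocytes labelled 18–24 h at 37 °C with 2-[3H]myo-inositol in inositol-free DMEM. Total [3H]inositol phosphates separated by anion exchange. EC50 from four-parameter logistic fit, at least three experiments.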

P2Y purinoceptor 1 [2] = molecular target: T1, P2Y purinoceptor 1 (Homo sapiens, UniProt P47900); test: Accumulation of inositol phosphate in 1321N1 astrocytoma cells expressing human P2Y1 purinoceptor; type: cell-based
In short: (§1)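 Inositol phosphate accumulation measured in 1321N1 human astrocytoma cells stably expressing human P2Y1, P2Y2, P2Y4 or P2Y11 receptor. Full concentration–effect curves, repeated in at least three separate experiments run in duplicate or triplicate. EC50 from four-parameter logistic fit. Relative efficacy (%) taken against a maximal effective concentration of UTP or UDP in the same experiment.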

[3] = molecular target: P2Y purinoceptor 1 (Meleagris gallopavo) (UniProt P49652); test: Agonist activity by measuring Purinoceptor P2Y1-promoted phospholipase C activity in turkey erythrocyte membranes; No effect as either agonist or antagonist at 10 uM; type: functional, cell membranes
In short: (§2)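 Turkey erythrocytes labelled 18–24 h at 37 °C with 2-[3H]myo-inositol in inositol-free DMEM. Ghosts (about 175 μg protein) incubated 5 min at 30 °C in pH 7.0 Hepes/KCl buffer with EGTA, CaCl2 and MgSO4, plus 1 μM GTPγS and the agonist. Total [3H]inositol phosphates separated by anion exchange. EC50 from four-parameter logistic fit, at least three experiments.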

P2Y purinoceptor 1 [4] = molecular target: T1, P2Y purinoceptor 1; test: Agonist activity by measuring inositol phosphate accumulation in 1321N1 human astrocytoma cells stably expressing human P2Y purinoceptor 1; No effect as either agonist or antagonist at 10 uM; type: functional; in short: as §1
P2Y purinoceptor 2 [5] = molecular target: T2, P2Y purinoceptor 2 (Homo sapiens, UniProt P41231); test: Agonist activity by measuring inositol phosphate accumulation in 1321N1 human astrocytoma cells stably expressing human P2Y purinoceptor 2; type: functional; in short: as §1
Rattus norvegicus = species: Rattus norvegicus; test: Hydrolysis rate of compound as substrate of purified recombinant rat Ecto-5'-nucleotidase; type: functional; set-up: scale not given: the % may be the effect or the level left
In short: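 Purified baculovirus-expressed rat ecto-5′-nucleotidase (0.5 μg) incubated 10 min at 37 °C with 100 μM (final) substrate in Tris-buffered saline containing 0.4 mM MgCl2, pH 7.4. Reaction stopped with 5% TCA. Released inorganic phosphate measured by the Lanzetta method. Activity expressed relative to AMP (100%). Two experiments, each in duplicate.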

[6] = molecular target: P2Y purinoceptor 1 (Meleagris gallopavo) (UniProt P49652); test: Agonist activity by measuring Purinoceptor P2Y1-promoted phospholipase C activity in turkey erythrocyte membranes; NE means no effect.; type: functional, cell membranes; in short: as §2
[7] = molecular target: T3, P2Y purinoceptor 11 (Homo sapiens) (UniProt Q96G91); test: Agonist activity by measuring inositol phosphate accumulation in 1321N1 human astrocytoma cells stably expressing human P2Y purinoceptor 11; No effect as either agonist or antagonist at 10 uM; type: functional; in short: as §1
T3 sequence (whole entry): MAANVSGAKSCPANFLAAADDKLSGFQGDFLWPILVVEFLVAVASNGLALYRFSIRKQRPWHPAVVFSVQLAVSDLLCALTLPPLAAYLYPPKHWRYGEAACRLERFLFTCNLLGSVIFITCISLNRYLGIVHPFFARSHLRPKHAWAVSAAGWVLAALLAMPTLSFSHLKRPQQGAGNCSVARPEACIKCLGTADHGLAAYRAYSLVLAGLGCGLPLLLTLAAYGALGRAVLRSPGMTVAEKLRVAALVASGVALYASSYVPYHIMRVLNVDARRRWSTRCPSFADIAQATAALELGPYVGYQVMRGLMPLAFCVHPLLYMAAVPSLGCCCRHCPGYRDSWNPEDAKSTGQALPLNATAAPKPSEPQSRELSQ

[8] = molecular target: P2Y purinoceptor 1 (Meleagris gallopavo) (UniProt P49652); test: Agonist activity by measuring Purinoceptor P2Y1-promoted phospholipase C activity in turkey erythrocyte membranes; type: functional, cell membranes; in short: as §2
P2Y purinoceptor 2 [9] = molecular target: T2, P2Y purinoceptor 2; test: Agonist activity by measuring inositol phosphate accumulation in 1321N1 human astrocytoma cells stably expressing human P2Y purinoceptor 2; No effect as either agonist or antagonist at 10 uM; type: functional
[10] = molecular target: P2Y purinoceptor 4 (Homo sapiens) (UniProt P51582); test: Agonist activity by measuring inositol phosphate accumulation in 1321N1 human astrocytoma cells stably expressing human P2Y purinoceptor 4; No effect as either agonist or antagonist at 10 uM; type: functional; in short: as §1
P2Y purinoceptor 4 (Homo sapiens), sequence (P51582 whole entry): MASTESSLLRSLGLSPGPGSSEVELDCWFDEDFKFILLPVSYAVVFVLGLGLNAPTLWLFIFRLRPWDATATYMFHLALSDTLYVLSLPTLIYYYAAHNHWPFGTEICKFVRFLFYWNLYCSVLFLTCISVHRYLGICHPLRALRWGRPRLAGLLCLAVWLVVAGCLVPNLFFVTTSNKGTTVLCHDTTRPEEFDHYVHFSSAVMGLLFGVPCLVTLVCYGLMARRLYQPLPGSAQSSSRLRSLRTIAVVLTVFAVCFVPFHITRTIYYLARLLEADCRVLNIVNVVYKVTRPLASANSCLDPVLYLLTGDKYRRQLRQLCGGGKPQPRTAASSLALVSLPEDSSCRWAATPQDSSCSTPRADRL

T2 sequence (P41231 whole entry): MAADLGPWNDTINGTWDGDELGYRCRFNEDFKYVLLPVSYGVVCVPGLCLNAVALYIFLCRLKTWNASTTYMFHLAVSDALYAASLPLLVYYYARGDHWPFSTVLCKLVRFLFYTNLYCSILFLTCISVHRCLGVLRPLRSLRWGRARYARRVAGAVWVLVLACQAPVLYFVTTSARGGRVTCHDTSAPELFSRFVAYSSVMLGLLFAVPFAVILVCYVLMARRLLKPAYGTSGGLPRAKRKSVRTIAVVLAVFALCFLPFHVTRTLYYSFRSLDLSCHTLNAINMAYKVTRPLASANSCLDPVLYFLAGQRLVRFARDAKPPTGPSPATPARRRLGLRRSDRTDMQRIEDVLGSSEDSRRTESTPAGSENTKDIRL
P2Y purinoceptor 1 (Meleagris gallopavo), sequence (P49652 whole entry): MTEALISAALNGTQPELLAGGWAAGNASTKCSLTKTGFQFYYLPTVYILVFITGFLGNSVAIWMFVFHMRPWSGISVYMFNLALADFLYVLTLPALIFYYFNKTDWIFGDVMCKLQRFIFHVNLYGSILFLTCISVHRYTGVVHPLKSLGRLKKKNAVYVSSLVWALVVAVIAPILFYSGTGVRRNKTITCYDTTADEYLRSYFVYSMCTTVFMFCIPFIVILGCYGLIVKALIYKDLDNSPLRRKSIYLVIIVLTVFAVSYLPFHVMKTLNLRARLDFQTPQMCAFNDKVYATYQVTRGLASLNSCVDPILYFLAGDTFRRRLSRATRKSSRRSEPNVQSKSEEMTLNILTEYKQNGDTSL
P2Y purinoceptor 1 (Meleagris gallopavo, UniProt P49652), sequence (P49652 whole entry): as above
T1 sequence (P47900 whole entry): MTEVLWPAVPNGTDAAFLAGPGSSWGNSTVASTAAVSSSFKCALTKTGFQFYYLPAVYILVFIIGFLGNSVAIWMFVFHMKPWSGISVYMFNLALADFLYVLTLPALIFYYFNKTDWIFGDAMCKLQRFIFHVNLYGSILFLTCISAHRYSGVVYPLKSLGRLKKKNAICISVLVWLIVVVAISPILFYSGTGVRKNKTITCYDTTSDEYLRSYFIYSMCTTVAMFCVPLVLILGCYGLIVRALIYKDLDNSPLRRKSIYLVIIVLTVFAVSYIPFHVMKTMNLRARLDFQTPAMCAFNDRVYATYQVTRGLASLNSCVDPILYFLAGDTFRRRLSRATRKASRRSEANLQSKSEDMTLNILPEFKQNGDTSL

EC50 (P2Y purinoceptor 1 [1]): 3.7 nM
EC50 (P2Y purinoceptor 1 [2]): 23 nM
Structure (SMILES): CSc1nc(N)c2ncn(C3C(O)C(O)[C@@]4(COP(=O)(O)OP(=O)(O)OP(=O)(O)O)C[C@@H]34)c2n1 (some centres not stated)

NE [3]: inactive
Structure (SMILES): CNC(=O)[C@@]12C[C@@H]1[C@@H](n1cnc3c(NC)nc(Cl)nc31)[C@H](O)[C@@H]2O

EC50 (P2Y purinoceptor 1 [1]): 36.6 nM
Structure (SMILES): C[S+]([O-])c1nc(N)c2ncn([C@H]3[C@H](O)[C@H](O)[C@@]4(COP(=O)(O)O)C[C@H]34)c2n1 (some centres not stated)

Activity (Rattus norvegicus): 0%
Structure (SMILES): Nc1ncnc2c1ncn2[C@@]12C[C@@H]1[C@H](COP(=O)(O)O)[C@H](O)[C@@H]2O

EC50 (P2Y purinoceptor 1 [1]): 3900 nM
EC50 (P2Y purinoceptor 1 [2]): 1890 nM
Structure (SMILES): Nc1nc(Cl)nc2c1ncn2[C@H]1[C@H](O)[C@H](O)[C@@]2(COP(=O)(O)O)C[C@@H]12

EC50 (P2Y purinoceptor 1 [1]): 11300 nM
EC50 (P2Y purinoceptor 1 [2]): 158 nM
NE (P2Y purinoceptor 2 [9]): inactive
NE [10]: inactive
Structure (SMILES): Nc1ncnc2c1ncn2C1C(O)C(O)[C@@]2(COP(=O)(O)OP(=O)(O)CP(=O)(O)O)C[C@H]12 (some centres not stated)

The remaining lines, values behind:

Structure (SMILES): Nc1nc(Cl)nc2c1ncn2[C@@H]1O[C@H](COP(=O)(O)O)[C@@H](O)[C@H]1O
NE (P2Y purinoceptor 1 [4]): inactive
NE [3]: inactive

Structure (SMILES): CNc1ncnc2c1ncn2C1C(O)C(O)[C@@]2(COP(=O)(O)OP(=O)(O)OP(=O)(O)O)C[C@@H]12 (some centres not stated)
EC50 (P2Y purinoceptor 1 [1]): 92 nM
EC50 (P2Y purinoceptor 1 [2]): 33 nM
EC50 (P2Y purinoceptor 2 [5]): 197 nM

Structure (SMILES): CNc1nc(Cl)nc2c1ncn2C1C(O)C(O)[C@@]2(COP(=O)(O)OP(=O)(O)OP(=O)(O)O)C[C@@H]12 (some centres not stated)
EC50 (P2Y purinoceptor 1 [1]): 6 nM
EC50 (P2Y purinoceptor 1 [2]): 9 nM
EC50 (P2Y purinoceptor 2 [5]): 8400 nM

Structure (SMILES): Nc1ncnc2c1ncn2[C@H]1[C@H](O)[C@H](O)[C@@]2(COP(=O)(O)O)C[C@H]12
NE [6]: inactive
Activity (Rattus norvegicus): 0.14%

Structure (SMILES): CSc1nc(N)c2ncn([C@@H]3O[C@H](COP(=O)(O)O)[C@@H](O)[C@H]3O)c2n1
NE (P2Y purinoceptor 1 [4]): inactive
NE [7]: inactive
% of maximal effect [8]: 15%

Structure (SMILES): Nc1nc(Cl)nc2c1ncn2[C@@H]1O[C@H](COP(=O)(O)OP(=O)(O)OP(=O)(O)O)[C@@H](O)[C@H]1O
EC50 (P2Y purinoceptor 1 [1]): 720 nM
EC50 (P2Y purinoceptor 1 [2]): 770 nM
EC50 (P2Y purinoceptor 2 [5]): 2300 nM
